Measurements as given in PubChem BioAssay AID463210 (The Scripps Research Institute Molecular Screening Center, 2010).
In all, about 330,000 compounds went through this assay and about 300 (0.091%) were called active.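 Rule for the calls: active = percent activation above the screen-wide mean plus 3 SD (cut at about 25% in these data); inactive = the rest.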 What follows is part of a selection rich in actives, with near analogues and random picks from the rest.

These compounds were tested against Caspase-7 (Homo sapiens) (UniProt P55210) (assay: activation of procaspase-7 enzyme – biochemical, absorbance, HTS, human, counter-screen for procaspase-3 activator project, primary screen (AID 463210)). Conditions: recombinant procaspase-7, Ac-DEVD-pNA absorbance 405 nm; at 8.5 µM; hits give high values; D23A/D198A/D206A triple mutant, cannot self-cleave; scale: DMSO 0, 5 µM enzyme 100.
Sequence of Caspase-7 (Homo sapiens) (P55210 whole entry D23A/D198A/D206A): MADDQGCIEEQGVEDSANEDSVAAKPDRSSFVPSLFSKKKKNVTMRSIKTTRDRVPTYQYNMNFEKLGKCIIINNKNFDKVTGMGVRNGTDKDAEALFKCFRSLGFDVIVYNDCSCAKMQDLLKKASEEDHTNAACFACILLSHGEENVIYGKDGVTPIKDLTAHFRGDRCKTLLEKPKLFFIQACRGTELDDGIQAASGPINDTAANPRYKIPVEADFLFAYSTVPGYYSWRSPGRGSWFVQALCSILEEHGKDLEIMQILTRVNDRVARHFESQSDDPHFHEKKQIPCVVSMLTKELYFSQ
Method in brief: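 Assay system: Uncleavable procaspase-7 mutant enzyme; Input: 2 µM procaspase-7 mutant as dispensed; Also added: DEVD-pNA substrate; Medium: Zinc-free HEPES pH 7.4 with 300 mM NaCl, 0.01% Triton X-100; Timing: 1 h compound preincubation, 2 h substrate cleavage, 25 °C; Measured by: Epi-absorbance of released pNA at 405 nm, two timepoints.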

Compound | activation
COC(=O)Cc1c(C)c2ccc(OCC(=O)NCc3ccc4c(c3)OCO4)cc2oc1=O | 13.2% (inactive)
COCC1CCCN(C(=O)c2ccc3oc(C(C)C)nc3c2)C1 (stereo not drawn) | -9.62% (inactive)
Cc1ccc(S(=O)(=O)N(CC(=O)NCCSC2CCCCC2)c2ccccc2F)cc1 | 12.3% (inactive)
COc1ccc(CN(C)Cc2nc3cc(OC)c(OC)cc3c(=O)[nH]2)c(OC)c1 | 4.38% (inactive)
CCOC(=O)C1=C(CN2CCc3ccccc32)NC(=O)NC1c1cc(C)ccc1C (stereo not drawn) | 1.19% (inactive)
O=C(c1cn(-c2ccccc2)nc1-c1cccnc1)N1CCN(S(=O)(=O)c2ccccc2F)CC1 | 11.3% (inactive)
CC(C)C[C@@H](COc1ccccc1)N1CCN(CC(C)C)CCC1=O | -4.75% (inactive)
Cn1c(CCCOc2ccc(Cl)cc2Cl)n[nH]c1=S | -19.3% (inactive)
CCOC(=O)N1CCN(Cc2nnc(-c3ccccc3Cl)o2)CC1 | -1.71% (inactive)
O=C(NCCN1CCOC1=O)C1CCC(=O)N(CCc2ccc(Cl)cc2)C1 (stereo not drawn) | -3.88% (inactive)
CN(C(=O)CCNC(=O)Cn1ccc2ccccc2c1=O)c1ccc(Br)cc1 | 4.82% (inactive)
CC(C)C(=O)N1CCN(c2nc(-c3ccccc3)c3c(c2C#N)CC(C)(C)OC3)CC1 | 12.1% (inactive)
CCCn1c(C)cc(/C=C(\C#N)C(=O)OCC(=O)N(C)c2c(N)n(Cc3ccccc3)c(=O)[nH]c2=O)c1C | -1.74% (inactive)
CCc1c(C)c2ccc(OC3CCCCC3=O)cc2oc1=O (stereo not drawn) | 4.02% (inactive)
CC1(C)Cc2c(sc(NC(=O)C(=O)NCC3CCCO3)c2C(=O)O)CO1 (stereo not drawn) | 1.97% (inactive)
COc1ccccc1N1CCN(C(=O)c2cn(-c3ccccc3)nc2-c2cccnc2)CC1 | 6.33% (inactive)
CC(=O)Oc1ccc2c(C)c(CC(C)O)c(=O)oc2c1 (stereo not drawn) | 29.6% (active)
O=C(NC1CCCC1)C(NS(=O)(=O)c1ccc(Br)s1)c1ccccc1 (stereo not drawn) | -4.82% (inactive)
COc1ccc(S(=O)(=O)NCC2CCCN(C(=O)c3occc3C)C2)cc1 (stereo not drawn) | -3.49% (inactive)
Cc1ccc(S(=O)(=O)NCC(=O)N(CC(=O)NCC2CCCO2)c2cccc(F)c2)cc1 (stereo not drawn) | -1.1% (inactive)

Compound | activation
Cc1ccc(S(=O)(=O)N2CCC3(CC2)OCCO3)c(C)c1 | 7.32% (inactive)
COc1cccc(CNC(=O)CN(C)S(=O)(=O)c2ccc3c(c2)c(=O)n(C)c(=O)n3C)c1 | 3.47% (inactive)
CC(C)C(c1nnnn1C(C)(C)C)N1CCN(Cc2cccnc2)CC1 (stereo not drawn) | -6.66% (inactive)
CSCCC(NS(=O)(=O)c1ccc(C)cc1)C(=O)N1CCCC1 (stereo not drawn) | 0.13% (inactive)
CC(NC(=O)COc1ccc(-c2ccccc2)cc1)C1CCCO1 (stereo not drawn) | -7.63% (inactive)
COc1ccc(/C=N/Nc2nc(-c3ccc(C)cc3)c(C#N)c(=O)[nH]2)cc1 | 1.13% (inactive)
CC1=NN(C(N)=S)C(=O)C1N=Nc1cc(Cl)ccc1Cl (stereo not drawn) | 42% (active)
CCOC(=O)[C@@H]1[C@H]2COc3cc(OC)ccc3[C@@H]2N2C(=O)N(c3cccc(C)c3)C(=O)[C@@]12C | -1.89% (inactive)
Cc1[nH]n(C(N)=S)c(=O)c1N=Nc1ccc(Cl)cc1Cl | -4.08% (inactive)
O=C(O)CCS(=O)(=O)c1ccc(-c2ccccc2)cc1 | 6.38% (inactive)
COc1ccc(C(O)(C2CCCCC2)C(CN2CCCC2)c2ccccc2)cc1 (stereo not drawn) | 0.02% (inactive)
CON(C)S(=O)(=O)c1ccc2c(c1)NC(=O)C1CCCN21 (stereo not drawn) | -0.92% (inactive)
O=C1OCCN1C(=O)[C@H]1[C@H](c2ccc(F)cc2)C(c2ccccc2)=NN1c1ccc(Br)cc1 | 28.9% (active)
COc1ccccc1N1N=C(c2cccs2)CC1c1ccccc1 (stereo not drawn) | -22.6% (inactive)
O=c1cc(CO)oc(C(Nc2cccc(C(F)(F)F)c2)c2ccccn2)c1O (stereo not drawn) | -8.69% (inactive)
COc1ccc(C(CC(=O)N2CCN(c3ccccc3)CC2)c2c(O)cc(OC)cc2OC)cc1 (stereo not drawn) | 5.61% (inactive)
CCc1nnc(NC(=O)[C@@H](NC(=O)c2cccc(C)c2)C(C)C)s1 | -9.68% (inactive)
Nc1cccc2c1C(=O)N(Cc1nnc(-c3ccccc3Br)o1)C2=O | 64.5% (active)
COC(=O)c1ccc(N2CCOCC2)c(NC(=O)c2ccc(Br)o2)c1 | 1.06% (inactive)
CN(C)CCCSc1ccccc1NC(=O)/C=C/c1ccccc1 | 10.4% (inactive)

Compound | activation
Cc1ccc2nsnc2c1S(=O)(=O)N1CCCC1C(=O)O (stereo not drawn) | 8.06% (inactive)
CSCCC(NS(=O)(=O)c1ccc(C)cc1)C(=O)NCCc1c[nH]c2ccccc12 (stereo not drawn) | -0.01% (inactive)
CCOc1cc(C(=O)Nc2c(C)ccc3nsnc23)cc(OCC)c1OCC | -0.81% (inactive)
COc1ccccc1N=Cc1c(O)c2ccccc2oc1=O | 50.8% (active)
COc1ccc(CNS(=O)(=O)c2cc(-c3cc(C)no3)ccc2C(C)C)cc1 | 7.17% (inactive)
O=C(Nc1cccc2c1CCCC2)c1ccc(F)cc1 | 7.3% (inactive)
Fc1ccc(N2N=C(c3cccs3)CC2c2ccco2)c(F)c1 (stereo not drawn) | 51% (active)
COc1cc(N=Cc2c(O)c3ccccc3oc2=O)c(OC)cc1Cl | 14.3% (inactive)
COc1cccc2cc(C(C)N(CCCN3CCOCC3)C(=O)Nc3ccc(Cl)cc3)oc12 (stereo not drawn) | 3.94% (inactive)
C=CCN(C(=O)Nc1ccc2oc(C)nc2c1)c1ccccc1 | -21.8% (inactive)
COc1ccc(C2=NS(=O)(=O)N(C)C(C(=O)N(C)Cc3ccccc3)=C2)cc1 | 1.33% (inactive)
O=S(=O)(Cc1noc(-c2ccc(OC(F)(F)F)cc2)n1)c1ccc(F)cc1 | 10.7% (inactive)
Cc1nc(SCC(=O)N2CCc3ccccc3C2)c2c(C)c(C)sc2n1 | 18.1% (inactive)
Cc1ccc(C)c(NS(=O)(=O)c2c(C)[nH]c(C)c2C(=O)N2CCCCC2)c1 | 4.13% (inactive)
CCN(CC)c1ccc2oc(=O)c(C)nc2c1 | 40.2% (active)
O=C(c1cccc(-n2cccc2)c1)N1CCN(S(=O)(=O)c2ccc(F)cc2)CC1 | 3.36% (inactive)
CCCCS(=O)c1snnc1C (stereo not drawn) | -3.16% (inactive)
CN1CCN(C(=O)C2=C[C@H](c3ccc4c(c3)OCO4)C[C@H](OCc3ccc(CO)cc3)O2)CC1 | 0.27% (inactive)
